In ChEMBL document CHEMBL1124730, “Acid-stable 2'-fluoro purine dideoxynucleosides as active agents against HIV” (1990):
Active and inactive are the calls of the source. No cut-off for these calls is given here.

Tests used:
H9 (Homo sapiens) [1] = assay: Percentage of gag protein expression using H9 cells at 0 uM on 10th day
H9 [2] = assay: Percentage of gag protein expression using H9 cells at 100 uM on 10th day; assay type: functional, Homo sapiens
In short: (§1)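 H9 cells (105) were infected with HIV-1 (500 virus particles per cell) and cultured without or with drug at the stated concentration. On days 7, 10 and 12, the percentage of cells expressing HIV-1 p24 gag protein was scored by indirect immunofluorescence with murine monoclonal antibody M26.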

H9 [3] = assay: Percentage of gag protein expression using H9 cells at 200 uM on 12th day; assay type: functional, Homo sapiens
In short: as §1

H9 [4] = assay: Percentage of gag protein expression using H9 cells at 50 uM on 12th day; assay type: functional, Homo sapiens
In short: as §1

H9 [5] = assay: Percentage of gag protein expression using H9 cells at 0 uM on 7th day; assay type: functional, Homo sapiens
In short: as §1

H9 [6] = assay: Percentage of gag protein expression using H9 cells at 5 uM on 7th day; assay type: functional, Homo sapiens
In short: as §1

H9 [7] = assay: Percentage of gag protein expression using H9 cells at 5 uM on 12th day; assay type: functional, Homo sapiens
In short: as §1

H9 [8] = assay: Percentage of gag protein expression using H9 cells at 20 uM on 10th day; assay type: functional, Homo sapiens
In short: as §1

H9 [9] = assay: Percentage of gag protein expression using H9 cells at 5 uM on 10th day; assay type: functional, Homo sapiens
In short: as §1

H9 [10] = assay: Percentage of gag protein expression using H9 cells at 20 uM on 12th day; assay type: functional, Homo sapiens
In short: as §1

H9 [11] = assay: Percentage of gag protein expression using H9 cells at 50 uM on 10th day; assay type: functional, Homo sapiens
In short: as §1

H9 [12] = assay: Percentage of gag protein expression using H9 cells at 200 uM on 7th day; assay type: functional, Homo sapiens
In short: as §1

H9 (Homo sapiens) [13] = assay: Percentage of gag protein expression using H9 cells at 0 uM on 12th day
H9 [14] = assay: Percentage of gag protein expression using H9 cells at 200 uM on 10th day; assay type: functional, Homo sapiens
In short: as §1

H9 [15] = assay: Percentage of gag protein expression using H9 cells at 20 uM on 7th day; assay type: functional, Homo sapiens
In short: as §1

H9 [16] = assay: Percentage of gag protein expression using H9 cells at 50 uM on 7th day; assay type: functional, Homo sapiens
In short: as §1

H9 [17] = assay: Percentage of gag protein expression using H9 cells at 100 uM on 7th day; assay type: functional, Homo sapiens
In short: as §1

H9 [18] = assay: Percentage of gag protein expression using H9 cells at 100 uM on 12th day; assay type: functional, Homo sapiens
In short: as §1

[19] = tested on: Human immunodeficiency virus 1; assay: Ability to protect CD4+ ATH8 cells from cytopathogenic effects of HIV-1; Inactive; assay type: functional, organism-based; details: ATH-8
[20] = tested on: Human immunodeficiency virus 1; assay: Ability to protect CD4+ ATH8 cells from cytopathogenic effect of HIV-1; Active; assay type: functional, organism-based; details: ATH-8
[21] = tested on: Human immunodeficiency virus 1; assay: Ability to protect CD4+ ATH8 cells from cytopathogenic effects of HIV-1; No effect; assay type: functional, organism-based; details: ATH-8

Nc1ncnc2c1ncn2[C@@H]1O[C@H](CO)C[C@@H]1F [LODENOSINE] showed an Expression (H9 (Homo sapiens) [1]) of 71%, an Expression (H9 [2]) of 34% and an Expression (H9 [3]) of 0%. For the same compound, the Expression (H9 [4]) was 19%, the Expression (H9 [5]) was 79% and the Expression (H9 [6]) was 58%. For the same compound, the Expression (H9 [7]) was 66%, the Expression (H9 [8]) was 37% and the Expression (H9 [9]) was 73%. The Expression (H9 [10]) was 53%, the Expression (H9 [11]) was 20% and the Expression (H9 [12]) was 0%. It also gave an Expression (H9 (Homo sapiens) [13]) of 79%, an Expression (H9 [14]) of 0% and an Expression (H9 [15]) of 61%. The Expression (H9 [16]) was 18%, the Expression (H9 [17]) was 10% and the Expression (H9 [18]) was 50%.

With Nc1ncnc2c1ncn2[C@@H]1O[C@H](CO)C[C@H]1F the Activity [19] was “inactive”.

In the case of OCC1CC(F)C(n2cnc3c(O)ncnc32)O1 (stereo unspecified), the Expression (H9 (Homo sapiens) [1]) is reported as 71%, the Expression (H9 [2]) is reported as 12% and the Expression (H9 [3]) is reported as 60%. The Expression (H9 [4]) was 57%, the Expression (H9 [5]) was 76% and the Activity [20] was “Active”. The Expression (H9 [6]) was 54%, the Expression (H9 [7]) was 61% and the Expression (H9 [8]) was 52%. It also gave an Expression (H9 [9]) of 82%, an Expression (H9 [10]) of 61% and an Expression (H9 [11]) of 24%. The Expression (H9 [12]) was 7%, the Expression (H9 (Homo sapiens) [13]) was 74% and the Expression (H9 [14]) was 10%. For the same compound, the Expression (H9 [15]) was 58%, the Expression (H9 [16]) was 23% and the Expression (H9 [17]) was 34%. It also gave an Expression (H9 [18]) of 53%.

Work on Nc1ncnc2c1ncn2[C@H]1CC[C@@H](CO)O1 yielded an Expression (H9 (Homo sapiens) [1]) of 70%, an Expression (H9 [2]) of 0% and an Expression (H9 [3]) of 0%. It also gave an Expression (H9 [4]) of 2%, an Expression (H9 [5]) of 79% and an Expression (H9 [6]) of 48%. The Expression (H9 [7]) was 86%, the Activity [21] was “inactive” and the Expression (H9 [8]) was 0%. The Expression (H9 [9]) was 48%, the Expression (H9 [10]) was 8% and the Expression (H9 [11]) was 0%. For the same compound, the Expression (H9 [12]) was 0%, the Expression (H9 (Homo sapiens) [13]) was 84% and the Expression (H9 [14]) was 0%. For the same compound, the Expression (H9 [15]) was 1%, the Expression (H9 [16]) was 0% and the Expression (H9 [17]) was 0%. It also gave an Expression (H9 [18]) of 0%.

O=c1[nH]cnc2c1ncn2[C@H]1CC[C@@H](CO)O1 [DIDANOSINE] showed an Expression (H9 (Homo sapiens) [1]) of 73%, an Expression (H9 [2]) of 0% and an Expression (H9 [3]) of 0%. For the same compound, the Expression (H9 [4]) was 3%, the Expression (H9 [5]) was 76% and the Activity [20] was “Active”. For the same compound, the Expression (H9 [6]) was 73%, the Expression (H9 [7]) was 74% and the Expression (H9 [8]) was 30%. For the same compound, the Expression (H9 [9]) was 53%, the Expression (H9 [10]) was 48% and the Expression (H9 [11]) was 0%. It also gave an Expression (H9 [12]) of 0%, an Expression (H9 (Homo sapiens) [13]) of 83% and an Expression (H9 [14]) of 0%. For the same compound, the Expression (H9 [15]) was 9%, the Expression (H9 [16]) was 0% and the Expression (H9 [17]) was 0%. For the same compound, the Expression (H9 [18]) was 0%.
